# Assay outcomes as filed in PubChem.
# SUMO Mot1 rescue: blocks SUMOylation pathway, rescuing yeast Mot1-301 growth | 1% of 320,000 active | S. cerevisiae Mot1-301 growth rescue, ATP luminescence, 38.5C; percent above DMSO median, 100 means doubled | growth rescue, % at 18.8 µM;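 active = every valid replicate shows activation above 250% relative to neutral control wells; inactive = the rest, any valid replicate at or below 250%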;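 also: OY570 slx delta 5 strain wells were the positive control but not used for scaling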
# Cneo AK release: causes C. neoformans cell lysis. adenylate kinase release luminescence, 4 h; normalised: neutral wells 0, clomiphene wells 100. lysis activity, % at 15 µM. 0.2% of 360,000 active;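 active = mean lysis activity across replicates of at least 80%, whatever share of replicates individually reach that level; inactive = mean lysis activity below 80%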
#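 Material: C. neoformans cells | Amount: Yeast cell density of 5 × 10^6 cells/mL | Medium: Fresh YPD growth medium | Dosing: Single dose | Times: Static 4 h at 37 °C with compound, 1 h detection | Detection: AK luminescence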
# Ecoli rRNA inh: inhibits bacterial ribosomal RNA function over humanized ribosomes; 1.6% of 350,000 active; GFP signal change (wild-type ribosome), % (concentration not given with the values); E. coli WT GFP vs humanized-ribosome RFP mutants, fluorescence, 24 h; hits give low values; DMSO median 0, no signal -100; AID 720706;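 active = significant combined selectivity score with lowered wild-type GFP, culture density cut under 30%, mutant RFP and density less affected; inactive = any of these conditions unmet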
# PglD inh: PglD (C. jejuni) enzyme inhibition. purified PglD enzyme, DTNB colorimetric CoA detection. inhibition, % at 12.5 µM. 0.098% of 360,000 active. AID 602405; in the data active = inhibition above about 16%, passing the limit was not always enough
# Yeast superoxide: caloric restriction mimetics inhibiting age-related superoxide in yeast; 0.18% of 330,000 active; S. cerevisiae aged cells, superoxide DHE fluorescence; hits give low values; superoxide response (% of plate mean), % at 10 µM;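 active = superoxide response under a set limit, about three screen SD below normal, cut at about 65% in these data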;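 also: yeast aged for seven days with compound at 30 °C before DHE staining; 100% = average MFI of all compound-treated wells on the plate with controls excluded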
# Yeast Mot1 SUMO: SUMO pathway inhibitors in yeast Mot1-301 growth. shares compounds with SUMO Mot1 rescue. 2,300 tested, under 10 active. growth activity, percent, % at 42 µM. S. cerevisiae Mot1-301 galactose growth, ATP luminescence, 24 h; -100 = growth of slx-deleted rescue strain;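 active = Signal drops as the depositor expects, and the fitted half-maximal dose is no more than ten times the top valid tested dose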;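 also: more negative values mean stronger growth rescue toward the control strain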
# * hit, by the source's call; i = inactive; · = not tested or not shown; + = active, no number; ! = not confirmed by another sample; [ ] = remark or other dose. An excerpt weighted towards active compounds, which were near 2.2% of everything screened.
SMILES,SUMO Mot1 rescue,Cneo AK release,Ecoli rRNA inh,PglD inh,Yeast superoxide,Yeast Mot1 SUMO
CC1Cc2ccccc2N1C(=O)CNc1cccc(S(=O)(=O)N2CCCC2)c1 (stereo not given),+,1,-19,-3,115,0
COc1cccc(S(=O)(=O)N(C)C[C@@H]2Oc3ncc(C#CC(C)(C)O)cc3C(=O)N([C@H](C)CO)C[C@@H]2C)c1,·,0,-6,1,·,·
Cc1cc(=O)oc(C)c1C(=O)Nc1ccc(Cl)cn1,421*,0,·,-1,90,0
CCC1CCCCN1C(=O)CSc1nc2c([nH]c3ccccc32)c(=O)n1C (stereo not given),631*,0,·,4,114,1
O=C1c2ccccc2-c2nc3ccccc3cc21,149,-4,-15,-1,115,·
O=C(Nc1ccc(Cl)cc1)Nc1csc([N+](=O)[O-])c1,1,-4,-47,0,96,·
O=C(Cn1c2[n+](c3ccc(C(F)(F)F)cc31)CCCCC2)c1cccc([N+](=O)[O-])c1,-2,0,4,-3,100,·
COC(=O)c1ccc(-c2cc(CC3(C(=O)OC)CCN(C(=O)OC(C)(C)C)CC3)on2)cc1,-11,0,4,1,90,·
COc1cccc2[nH]c(=O)c(-c3ccccc3)cc12,453*,-1,11,1,92,-1
COc1ccc(NC(=O)c2ccc(-n3cncn3)c([N+](=O)[O-])c2)cc1,901*,0,12,-6,90,-1[21 µM]
O=C(NCC1CCCO1)c1nn2c(C(F)(F)F)cc(-c3cc(Br)cs3)nc2c1Br (stereo not given),472*,0,4,3,104,0
O=c1c2ccccc2c(=O)n(-c2ccccc2)n1-c1ccccc1,·,-1,·,-8,·,·
O=C1NC(Cc2c[nH]c3ccccc23)C(=O)N1Cc1ccc(CN2C(=O)NC(Cc3c[nH]c4ccccc34)C2=O)cc1 (stereo not given),572*,19,-9,3,98,1
CSc1ccc(CN2CCN(S(=O)(=O)Cc3ccccc3)CC2)cc1,379*,1,11,-3,91,-1
Cc1ccc(N=c2ssnc2Cl)cc1,471*,-1,·,-1,102,-1
O=C(O)c1cc(S(=O)(=O)Nc2ccc(OCc3ccccc3)cc2)ccc1Br,414*,0,2,1,94,1
Cc1c(Cl)cccc1NC(=S)NCCCN(C)C,393*,11,11,5,80,0
O=C(O)c1ccccc1C(=O)NCc1ccc(F)cc1,50,-1,·,-3,111,·
CC/C(=N\NC(=O)c1nnn(-c2nonc2N)c1-c1cccs1)c1ccccc1,371*,-1,9,0,85,1
CN(C)CC/C=C1/c2cc(F)ccc2Sc2ccc(Cl)cc21,738*,-4,-50*,-6,102,0
c1ccc(N2CCN(C3CCSC3)CC2)cc1 (stereo not given),817*,1,9,7,96,1
COc1ccc(CN(C)C[C@@H]2Oc3ccc(NC(=O)Nc4ccc5c(c4)OCO5)cc3C(=O)N([C@H](C)CO)C[C@H]2C)cc1,·,17,-1,6,·,·
CCCOC(=O)C1=C(C)N(C)C(=O)NC1c1cc2c(cc1[N+](=O)[O-])OCO2 (stereo not given),354,-2,4,-3,111,·
C[C@@H]1CN([C@H](C)CO)C(=O)c2cc(C#CCN(C)C)cnc2O[C@@H]1CN(C)C(=O)Nc1cccc(F)c1,·,0,5,-3,·,·
O=c1c(C/C=C/c2ccccc2)c(O)ccn1Cc1ccc(Cl)cc1Cl,i,·,-19,·,108,·
SMILES,SUMO Mot1 rescue,Cneo AK release,Ecoli rRNA inh,PglD inh,Yeast superoxide,Yeast Mot1 SUMO
CN1C(=O)c2cc(NC(=O)c3cccc(F)c3)ccc2OC[C@H]2O[C@H](CC(=O)O)CC[C@H]21,·,40,3,-5,·,·
c1ccc(-c2csc(N3CCN(c4ccccn4)CC3)n2)cc1,699*,-7,-19,0,107,0
O=C(NCC1CCCO1)c1nn2c(C(F)(F)F)cc(-c3ccco3)nc2c1Cl (stereo not given),-1,1,-1,-1,93,·
COCCn1c(=NC(=O)c2ccc(S(=O)(=O)N3CCOCC3)cc2)sc2cc(S(N)(=O)=O)ccc21,552*,-3,-7,-3,89,-1
CCOC(=O)c1c(C)[nH]c(O)c1C=Nc1ccccc1,883*,0,·,1,91,0
CCOc1ccc(-c2c(C(=O)N/N=C/c3ccncc3)nnn2-c2nonc2N)cc1,396*,1,11,-5,75,1
CCC(C)(C(=O)NC1CCCC1)N(C(=O)c1ccccn1)c1ccc(C)cc1 (stereo not given),653*,0,·,0,96,0
CCC(=O)N1CC2(CCN(Cc3ccc(Cl)cc3)CC2)c2c([nH]c3cc(OC)ccc23)[C@@H]1CO,·,·,-5,·,·,·
CCc1ncc(/C=C2\C(=O)Nc3ccccc32)[nH]1,0,2,-16,-3,102,·
COc1ccc(C(=O)Nc2ccccc2C(=O)NCCN2CCOCC2)cc1OC,424*,-2,5,-2,100,0
CC(=O)N1CCN(C(=O)c2cc3ccccc3o2)CC1,-7,6,6,-1,84,·
Cc1ccc(S(=O)(=O)Nc2ccc3c(c2)C(=O)N([C@H](C)CO)C[C@H](C)[C@@H](CN(C)C(=O)c2ccccc2)OCCCC[C@@H](C)O3)cc1,·,2,-1,1,·,·
O=C(N/C(=C/c1cccc(Br)c1)c1nc(=S)[nH][nH]1)c1ccccc1,1,-5,·,6,90,·
C/C(CC1CC(COCC(C)C)OC1=O)=N\Nc1nc(-c2ccccc2)cs1 (stereo not given),56,-3,·,-2,98,·
c1csc(Cn2c(-c3cccs3)nc3ccccc32)c1,-23,·,-13,0,93,·
CCC(=O)N1CC2(C1)CN(Cc1ccc(OC)cc1)[C@@H](CO)c1[nH]c3cc(OC)ccc3c12,·,·,0,·,·,·
C[C@@H]1CN([C@@H](C)CO)C(=O)Cc2cc(NC(=O)NC3CCCCC3)ccc2O[C@H]1CN(C)Cc1ccccc1,·,-5,4,2,·,·
O=C(O)[C@@H]1[C@@H](CO)[C@@H]2Cn3c(ccc(-c4ccc(F)cc4)c3=O)[C@@H]2N1C(=O)Nc1ccccc1,·,·,1,·,·,·
COc1cccc(/C=N/n2cnc3ccccc32)c1OC,406*,5,·,-2,98,-1
CCN(CC)S(=O)(=O)c1cc(NC(=O)C(C)Nc2ccccc2N2CCOCC2)ccc1C (stereo not given),-10,2,-21,5,106,·
O=C(OCC(=O)N1CCN(c2ccccc2)CC1)c1nc(Cl)ccc1Cl,641*,-2,6,4,106,0
Cc1ccc(OCCCCN2CCC(C)CC2)cc1,70,-2,·,7,68,·
O=C(c1ccncc1)N1CC(=O)N2[C@H](C1)[C@@H](c1ccc(-c3ccccc3F)cc1)[C@@H]2CO,·,·,-1,·,·,·
COc1cccc(Nc2nc(C)nc3c2oc2ccccc23)c1,451*,0,8,-1,92,-1
